# Measurements from different studies.
# Target: Leukocyte tyrosine kinase receptor (LTK, Homo sapiens, UniProt P29376)
Structure (SMILES),test,setting,measurement,result
Nc1nccc(-c2c(-c3ccc(F)cc3)ncn2C2CCNCC2)n1,"enzyme activity, inhibitor, radiometric",0.5 µM,remaining activity,97.3%
Cn1cncc1[C@](O)(COc1ccc(C#N)cc1-c1ccc(OC(F)(F)F)cc1)c1ccc(C#N)cc1,"cell-free assay, competition with immobilised ligand",1 µM,remaining binding,91%
Nc1ncc(-c2nc(N3CCOCC3)nc(N3CCOCC3)n2)c(C(F)F)n1,"cell-free assay, competition with immobilised ligand",10 µM,remaining binding,26%
Cc1nn(C)cc1-c1nc2c(N3CCN(Cc4ccc(Cl)cc4)CC3)c(Cl)cnc2[nH]1,"binding, competition with immobilised ligand",1 µM,remaining binding,100%
CC(C)(C)c1nc(-c2cccc(NS(=O)(=O)c3c(F)cccc3F)c2F)c(-c2ccnc(N)n2)s1,"enzyme activity, inhibitor, radiometric",1 µM,remaining activity,93%
Cn1cc(-c2cc(F)cc(N3CCn4c(cc5c4CCCC5)C3=O)c2CO)cc(Nc2ccc(N3CCN(C4COC4)CC3)cn2)c1=O,"enzyme activity, inhibitor",0.1 µM,inhibition,11%
COc1ccc(OC)c2c(=S)c3ccccc3[nH]c12,"enzyme activity, inhibitor, radiometric",0.5 µM,remaining activity,84.5%
CC(C)(C)c1nc2c(s1)c1nc(N)ncc1c1ccc(NS(=O)(=O)c3c(F)cccc3F)c(F)c12,"enzyme activity, inhibitor, radiometric",1 µM,remaining activity,90%
COc1ncccc1-c1cnn2ccc(N3CCN(C(=O)OC(C)C)CC3)nc12,"binding, competition with immobilised ligand",1 µM,remaining binding,68%
Cn1cc(-c2cccc(N3CCc4c(sc5c4CC(C)(C)C5)C3=O)c2CO)cc(Nc2ccncn2)c1=O,"enzyme activity, inhibitor",1 µM,inhibition,4%
